In ChEMBL document CHEMBL1143935, “Synthesis and biological evaluation of novel dimiracetam derivatives useful for the treatment of neuropathic pain” (Bioorg Med Chem, 2008):
The source made the active and inactive calls.

Tests used:
Rattus norvegicus [1] = test: Antihyperalgesic activity in Sprague-Dawley rat assessed as lesioned paw pressure threshold at 30 ug/kg, icv after 60 mins; type: functional
Method in brief: (§1)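 Sciatic nerve-ligated (chronic constriction injury, Bennett–Xie) male Sprague–Dawley rats, 150–200 g, dosed i.c.v.; saline served as vehicle. Paw withdrawal threshold (g) of the lesioned paw was read by analgesimeter before dosing and at 30, 45 and 60 min, max force 240 g. Baseline outliers (<40 g, >75 g) were excluded. Mean ± SEM of 8–14 rats; ANOVA with Fisher PLSD.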

Rattus norvegicus [2] = test: Antihyperalgesic activity in Sprague-Dawley rat assessed as lesioned paw pressure threshold at 30 ug/kg, icv after 45 mins; type: functional; method in brief: as §1
Rattus norvegicus [3] = test: Antihyperalgesic activity in Sprague-Dawley rat assessed as lesioned paw pressure threshold at 30 ug/kg, icv after 30 mins; type: functional; method in brief: as §1
Rattus norvegicus [4] = test: Antihyperalgesic activity in Sprague-Dawley rat assessed as lesioned paw pressure threshold at 100 ug/kg, icv after 30 mins; type: functional; method in brief: as §1
Rattus norvegicus [5] = test: Antihyperalgesic activity in Sprague-Dawley rat assessed as lesioned paw pressure threshold at 100 ug/kg, icv after 60 mins; type: functional; method in brief: as §1
Rattus norvegicus [6] = test: Antihyperalgesic activity in Sprague-Dawley rat assessed as lesioned paw pressure threshold at 100 ug/kg, icv after 45 mins; type: functional; method in brief: as §1
Rattus norvegicus [7] = test: Neurotoxicity in Sprague-Dawley rat assessed as behavioural impairment at 100 mg/kg, po by rotarod test; type: toxicity, organism-based; design: dose 100 mg/kg, route oral; details: in vivo
Method in brief: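 Rotarod motor incoordination test in male Sprague–Dawley rats: animals walk against the rotating drum for 30 s, and the readout is the number of falls in 30 s.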

Rattus norvegicus [8] = species: Rattus norvegicus; test: Analgesic activity against streptozotocin-induced hyperalgesia in Sprague-Dawley rat assessed as increase in paw mechanical threshold; type: functional, organism-based
Method in brief: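 Male Sprague–Dawley rats, 150–200 g, given streptozotocin 50 mg/kg ip and tested 21 days later; compound given orally at 30–100 mg/kg, with non-diabetic controls. Paw pressure analgesimeter recorded force (g) causing first struggle before and 30, 45, 60 min after dosing; 240 g cutoff. Means of 9–10 rats; ANOVA with Fisher's PLSD.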

Rattus norvegicus [9] = test: Analgesic activity against nerve injury-induced hyperalgesia in Sprague-Dawley rat assessed as increase in lesional paw pressure threshold at 50 mg/kg, po after 30 to 60 mins; type: functional, organism-based; design: dose 50 mg/kg
Method in brief: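 Male Sprague–Dawley rats, 150–200 g, with chronic constriction injury (loose ligatures on right common sciatic nerve, chloral hydrate anaesthesia); oral dosing. Paw pressure analgesimeter measured withdrawal/first-struggle force (g) on lesioned and contralateral paws before and 30, 45, 60 min after dosing. Pre-dose scores below 40 g or above 75 g excluded; 240 g cutoff. Means of 6–11 rats; ANOVA with Fisher's PLSD.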

Rattus norvegicus [10] = test: Antihyperalgesic activity in Sprague-Dawley rat assessed as lesioned paw pressure threshold at 10 ug/kg, icv after 60 mins; type: functional; method in brief: as §1
Rattus norvegicus [11] = test: Antihyperalgesic activity in Sprague-Dawley rat assessed as lesioned paw pressure threshold at 10 ug/kg, icv after 30 mins; type: functional; method in brief: as §1
Rattus norvegicus [12] = test: Antihyperalgesic activity in Sprague-Dawley rat assessed as lesioned paw pressure threshold at 10 ug/kg, icv after 45 mins; type: functional; method in brief: as §1
Rattus norvegicus [13] = test: Antihyperalgesic activity in Sprague-Dawley rat assessed as lesioned paw pressure threshold at 500 ug/kg, icv after 30 mins; type: functional
Method in brief: (§2)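 Male Sprague–Dawley rats, 150–200 g, with right sciatic nerve chronic constriction injury (Bennett–Xie). Compound given i.c.v. and withdrawal threshold (g) on lesioned and contralateral paws measured with an analgesimeter before dosing and at 30, 45, 60 min. Pre-dose scores outside 40–75 g excluded; 240 g maximum force. 8–14 rats per group; ANOVA with Fisher's PLSD.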

Rattus norvegicus [14] = test: Antihyperalgesic activity in Sprague-Dawley rat assessed as lesioned paw pressure threshold at 500 ug/kg, icv after 45 mins; type: functional; method in brief: as §2
Rattus norvegicus [15] = test: Antihyperalgesic activity in Sprague-Dawley rat assessed as lesioned paw pressure threshold at 500 ug/kg, icv after 60 mins; type: functional; method in brief: as §2
Rattus norvegicus [16] = test: Analgesic activity against nerve injury-induced hyperalgesia in Sprague-Dawley rat assessed as increase in lesional paw pressure threshold at 30 mg/kg, po after 30 to 60 mins; type: functional, organism-based; design: dose 30 mg/kg
Method in brief: (§3)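 Male Sprague–Dawley rats (150–200 g) given a chronic constriction injury: loose ligatures on the right common sciatic nerve (Bennett–Xie), under chloral hydrate anaesthesia. Oral dosing. Analgesimeter paw pressure; withdrawal force in g recorded before and 30, 45, 60 min after dosing, cut-off 240 g. Rats below 40 g or above 75 g at baseline were excluded. Mean ± SEM, 6–11 rats; ANOVA with Fisher PLSD.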

Rattus norvegicus [17] = test: Analgesic activity against streptozotocin-induced hyperalgesia in Sprague-Dawley rat assessed as increase in paw mechanical threshold at 100 mg/kg, po; type: functional, organism-based; design: dose 100 mg/kg
Method in brief: (§4)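 Male Sprague–Dawley rats (150–200 g) were given streptozotocin 50 mg/kg ip and tested 21 days later. Oral dosing; paw pressure analgesimeter read as the force (g) at first struggling, before and at 30–60 min after dosing, cut-off 240 g. Rats below 40 g or above 75 g at baseline were excluded. Mean ± SEM, 9–10 rats; ANOVA with Fisher PLSD.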

Rattus norvegicus [18] = test: Analgesic activity against streptozotocin-induced hyperalgesia in Sprague-Dawley rat assessed as increase in paw mechanical threshold at 50 mg/kg, po; type: functional, organism-based; design: dose 50 mg/kg; method in brief: as §4
Rattus norvegicus [19] = test: Analgesic activity against nerve injury-induced hyperalgesia in Sprague-Dawley rat assessed as increase in lesional paw pressure threshold at 10 mg/kg, po after 30 to 60 mins; type: functional, organism-based; design: dose 10 mg/kg; method in brief: as §3

Cc1cccc(C)c1NC(=O)CN1CCCC1=O [NEFIRACETAM]
Activity (Rattus norvegicus [1]): 47.6 g
Activity (Rattus norvegicus [2]): 49.5 g
Activity (Rattus norvegicus [3]): 46.7 g

Cc1ccccc1N1C(=O)CN2C(=O)CCC21 (stereo not drawn)
Activity (Rattus norvegicus [1]): 54.8 g
Activity (Rattus norvegicus [2]): 55.3 g
Activity (Rattus norvegicus [3]): 46.7 g

NCC1(CC(=O)O)CCCCC1 [GABAPENTIN]
Activity (Rattus norvegicus [1]): 46.1 g
Activity (Rattus norvegicus [2]): 43.5 g
Activity (Rattus norvegicus [3]): 46.3 g

CC(C)c1cccc(N2C(=O)CN3C(=O)CCC32)c1 (stereo not drawn)
Activity (Rattus norvegicus [1]): 42.5 g
Activity (Rattus norvegicus [2]): 43.7 g
Activity (Rattus norvegicus [3]): 48.5 g

O=C1CN2C(=O)CCC2N1 (stereo not drawn) [DIMIRACETAM]
Activity (Rattus norvegicus [4]): 41 g
Activity (Rattus norvegicus [5]): 39.2 g
Activity (Rattus norvegicus [6]): 42.8 g

N#Cc1cccc(N2C(=O)CN3C(=O)CCC32)c1 (stereo not drawn)
Activity (Rattus norvegicus [7]): Non-toxic
Activity (Rattus norvegicus [1]): 46.8 g
Activity (Rattus norvegicus [2]): 55.4 g
Activity (Rattus norvegicus [8]): Dose-dependent effect
Activity (Rattus norvegicus [3]): 49.7 g
Activity (Rattus norvegicus [9]): Active

O=C1CCC2N1CC(=O)N2c1ccccc1 (stereo not drawn)
Activity (Rattus norvegicus [1]): 53.3 g
Activity (Rattus norvegicus [2]): 52.7 g
Activity (Rattus norvegicus [3]): 51.7 g

N#Cc1ccc(N2C(=O)CN3C(=O)CCC32)cc1 (stereo not drawn)
Activity (Rattus norvegicus [10]): 58.2 g
Activity (Rattus norvegicus [11]): 59.4 g
Activity (Rattus norvegicus [12]): 55.3 g
Activity (Rattus norvegicus [8]): Dose-dependent effect
Activity (Rattus norvegicus [9]): Active

Cc1cccc(N2C(=O)CN3C(=O)CCC32)c1 (stereo not drawn)
Activity (Rattus norvegicus [10]): 51.2 g
Activity (Rattus norvegicus [11]): 59.3 g
Activity (Rattus norvegicus [12]): 63.4 g

CC[C@@H](C(N)=O)N1CCCC1=O [LEVETIRACETAM]
Activity (Rattus norvegicus [13]): 51.8
Activity (Rattus norvegicus [14]): 52.1
Activity (Rattus norvegicus [15]): 49.3

Cc1ccc(N2C(=O)CN3C(=O)CCC32)cc1 (stereo not drawn)
Activity (Rattus norvegicus [16]): Active
Activity (Rattus norvegicus [7]): Non-toxic
Activity (Rattus norvegicus [17]): Active
Activity (Rattus norvegicus [10]): 45.4 g
Activity (Rattus norvegicus [18]): Active
Activity (Rattus norvegicus [11]): 54 g
Activity (Rattus norvegicus [12]): 57.4 g
Activity (Rattus norvegicus [19]): inactive
